Reference: ChEMBL document CHEMBL4346684, “Synthesis and structure-bactericidal activity relationships of non-ketolides: 9-Oxime clarithromycin 11,12-cyclic carbonate featured with three-to eight-atom-length spacers at 3-OH” (Eur J Med Chem, 2019)
≈ marks a conversion by molar mass, not a printed value. Calls of active or inactive are those of the source. The calls are words filed in the database; no cut-off is given here.

Experiments:
Streptococcus pyogenes [1] = test: Bactericidal activity against inducibly erythromycin resistant Streptococcus pyogenes 01-968 expressing i-ermA assessed as reduction in colony formation incubated in CAMHB medium for 20 to 24 hrs followed by 24 hrs subculturing in the medium without test compound; type: functional
Cytochrome P450 3A4 = Cytochrome P450 3A4 (Homo sapiens, UniProt P08684); test: Inhibition of CYP3A4 in human liver microsomes using midazolam as substrate incubated for 10 mins after substrate addition by HPLC analysis; type: ADME
Cytochrome P450 3A4, sequence (P08684 whole entry): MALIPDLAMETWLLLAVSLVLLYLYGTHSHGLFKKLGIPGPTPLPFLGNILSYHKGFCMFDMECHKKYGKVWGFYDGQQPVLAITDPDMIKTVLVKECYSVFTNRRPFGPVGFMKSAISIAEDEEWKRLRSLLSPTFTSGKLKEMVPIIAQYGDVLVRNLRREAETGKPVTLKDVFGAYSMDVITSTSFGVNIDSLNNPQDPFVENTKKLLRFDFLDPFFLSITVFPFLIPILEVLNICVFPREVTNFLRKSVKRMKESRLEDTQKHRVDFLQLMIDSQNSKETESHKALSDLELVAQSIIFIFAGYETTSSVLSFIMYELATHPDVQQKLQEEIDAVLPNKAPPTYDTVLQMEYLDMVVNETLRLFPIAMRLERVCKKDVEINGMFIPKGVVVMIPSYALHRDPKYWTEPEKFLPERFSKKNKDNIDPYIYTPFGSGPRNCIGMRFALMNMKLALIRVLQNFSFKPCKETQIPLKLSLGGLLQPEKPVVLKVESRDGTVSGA
In short: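 Human liver microsome CYP3A4 (0.03 mg/mL final), midazolam 5.00 μM final, 0.1 M potassium phosphate pH 7.4 with MgCl2, preincubated 37 °C 5 min. Test compound 0-25.00 μM (ketoconazole 0-0.25 μM as reference) and NADPH 1.5 mM final added; 10 min at 37 °C. Metabolite/internal-standard peak-area ratio measured by UPLC-MS/MS; IC50 fitted.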

Streptococcus pneumoniae [2] = test: Antimicrobial activity against mef-encoded erythromycin resistant Streptococcus pneumoniae PU09 incubated in CAMHB medium for 20 to 24 hrs by two-fold microbroth dilution method; type: functional
Streptococcus pneumoniae [3] = test: Bactericidal activity against erythromycin-susceptible Streptococcus pneumoniae ATCC 49619 incubated at >1XMIC incubated for 1 to 24 hrs by broth dilution method; type: functional, organism-based
In short: (§1)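 Samples taken at 1, 2, 4, 6, 8, 12, 24 h, diluted and plated, colonies counted after 20-24 h at 35 °C; log CFU plotted against time. Detection limit 300 CFU/mL.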

Streptococcus pneumoniae [4] = test: Bactericidal activity against erythromycin-susceptible Streptococcus pneumoniae ATCC 49619 assessed as log reduction in bacterial CFU at 1XMIC incubated for 1 to 24 hrs by broth dilution method; type: functional; in short: as §1
Streptococcus pyogenes [5] = test: Bactericidal activity against inducibly erythromycin resistant Streptococcus pyogenes 01-968 expressing i-ermA at 1 to 16XMIC incubated for 12 hrs by broth dilution method; type: functional, organism-based
In short: (§2)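 Samples were taken at 1, 2, 4, 6, 8, 12 and 24 h, diluted and subcultured at 35 °C for 20–24 h. Colonies were counted and log CFU plotted against time; detection limit 300 CFU/mL.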

Rattus norvegicus [6] = test: Ratio of telithromycin AUC to compound AUC in Sprague-Dawley rat at 20 mg/kg, po administered as single dose measured for 0.25 to 24 hrs by LC-MS/MS analysis; type: ADME, organism-based; conditions: in vivo
[7] = AUCinfinity in Sprague-Dawley rat at 20 mg/kg, po administered as single dose measured for 0.25 to 24 hrs by LC-MS/MS analysis; type: ADME, organism-based; set-up: dose 20 mg/kg, time infinity, route oral; conditions: in vivo
In short: (§3)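 Male SD rats (2-3 per compound) given a single oral 20 mg/kg dose in saline with 1% DMF/20% hydroxypropyl-β-cyclodextrin (w/v). Blood drawn at 0.25, 0.5, 1, 2, 4, 6, 8 and 24 h, centrifuged 2500 g, 5 min, 4 °C; drug quantified by LC-MS/MS. Noncompartmental parameters calculated (AUC0-t, AUCinf, CL, t1/2, MRT, Cmax, Tmax); mean ± s.d.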

Streptococcus pneumoniae [8] = test: Bactericidal activity against mef-encoded erythromycin resistant Streptococcus pneumoniae PU09 at 1 to 16xMIC incubated for 1 to 24 hrs by broth dilution method; type: functional, organism-based; in short: as §2
Staphylococcus aureus [9] = test: Antimicrobial activity against inducibly erythromycin-resistant and methicillin resistant Staphylococcus aureus PU32 expressing i-ermA incubated in CAMHB medium for 20 hrs by two-fold microbroth dilution method; type: functional; conditions: PU32, 20 h
In short: (§4)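 Purified fresh Staphylococcus isolate at about 5×10^5 CFU/ml final in CAMHB, 35 °C for 20 h. Each run included ATCC strains and reference antibiotics as QC, plus an antibiotic-free growth control.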

Rattus norvegicus [10] = test: Ratio of telithromycin clearance to compound clearance in Sprague-Dawley rat at 20 mg/kg, po administered as single dose measured for 0.25 to 24 hrs by LC-MS/MS analysis; type: ADME, organism-based; conditions: in vivo
Streptococcus pneumoniae [11] = test: Ratio of MBC to MIC for mef-encoded erythromycin resistant Streptococcus pneumoniae PU09; type: functional
Streptococcus pyogenes [12] = test: Ratio of MBC to MIC for inducibly erythromycin resistant Streptococcus pyogenes 01-968 expressing i-ermA; type: functional
[13] = Half life in Sprague-Dawley rat at 20 mg/kg, po administered as single dose measured for 0.25 to 24 hrs by LC-MS/MS analysis; type: ADME, organism-based; conditions: in vivo; in short: as §3
[14] = MRT in Sprague-Dawley rat at 20 mg/kg, po administered as single dose measured for 0.25 to 24 hrs by LC-MS/MS analysis; type: ADME, organism-based; conditions: in vivo; in short: as §3
[15] = Ratio of telithromycin MRT to compound MRT in Sprague-Dawley rat at 20 mg/kg, po administered as single dose measured for 0.25 to 24 hrs by LC-MS/MS analysis; type: ADME, organism-based; conditions: in vivo
Streptococcus pneumoniae [16] = test: Bactericidal activity against mef-encoded erythromycin resistant Streptococcus pneumoniae PU09 assessed as reduction in colony formation incubated in CAMHB medium for 20 to 24 hrs followed by 24 hrs subculturing in the medium without test compound; type: functional
Streptococcus pneumoniae [17] = test: Bactericidal activity against erythromycin-susceptible Streptococcus pneumoniae ATCC 49619 assessed as reduction in colony formation incubated in CAMHB medium for 20 to 24 hrs followed by 24 hrs subculturing in the medium without test compound; type: functional
[18] = Tmax in Sprague-Dawley rat at 20 mg/kg, po administered as single dose measured for 0.25 to 24 hrs by LC-MS/MS analysis; type: ADME, organism-based; conditions: in vivo; in short: as §3
Rattus norvegicus [19] = test: Ratio of telithromycin Tmax to compound Tmax in Sprague-Dawley rat at 20 mg/kg, po administered as single dose measured for 0.25 to 24 hrs by LC-MS/MS analysis; type: ADME, organism-based; conditions: in vivo
Staphylococcus aureus [20] = test: Ratio of MBC to MIC for inducibly erythromycin-resistant and methicillin resistant Staphylococcus aureus PU32 expressing i-ermA; type: functional
Streptococcus pyogenes [21] = test: Bactericidal activity against inducibly erythromycin resistant Streptococcus pyogenes 01-968 expressing i-ermA assessed as log reduction in bacterial CFU at 1 to 16XMIC incubated for 24 hrs by broth dilution method; type: functional; in short: as §2
Haemophilus influenzae [22] = test: Antimicrobial activity against azithromycin-susceptible Haemophilus influenzae ATCC 49247 incubated in HTM broth medium for 20 to 24 hrs by two-fold microbroth dilution method; type: functional
Streptococcus pneumoniae [23] = test: Ratio of clarithromycin MBC to compound MBC for mef-encoded erythromycin resistant Streptococcus pneumoniae PU09; type: functional
[24] = Cmax in Sprague-Dawley rat at 20 mg/kg, po administered as single dose measured for 0.25 to 24 hrs by LC-MS/MS analysis; type: ADME, organism-based; set-up: dose 20 mg/kg, route oral; conditions: in vivo; in short: as §3
Staphylococcus aureus [25] = test: Ratio of clarithromycin MBC to compound MBC for inducibly erythromycin-resistant and methicillin resistant Staphylococcus aureus PU32 expressing i-ermA; type: functional
Rattus norvegicus [26] = test: Ratio of telithromycin Cmax to compound Cmax in Sprague-Dawley rat at 20 mg/kg, po administered as single dose measured for 0.25 to 24 hrs by LC-MS/MS analysis; type: ADME, organism-based; conditions: in vivo
Streptococcus pyogenes [27] = test: Antimicrobial activity against inducibly erythromycin resistant Streptococcus pyogenes 01-968 expressing i-ermA incubated in CAMHB medium for 20 to 24 hrs by two-fold microbroth dilution method; type: functional
Rattus norvegicus [28] = test: Ratio of telithromycin half life to compound half life in Sprague-Dawley rat at 20 mg/kg, po administered as single dose measured for 0.25 to 24 hrs by LC-MS/MS analysis; type: ADME, organism-based; conditions: in vivo
Streptococcus pyogenes [29] = test: Ratio of clarithromycin MBC to compound MBC for inducibly erythromycin resistant Streptococcus pyogenes 01-968 expressing i-ermA; type: functional
Staphylococcus aureus [30] = test: Antimicrobial activity against constitutively erythromycin resistant and methicillin resistant Staphylococcus aureus PU20 expressing c-ermC incubated in CAMHB medium for 20 hrs by two-fold microbroth dilution method; type: functional; conditions: PU20, 20 h; in short: as §4
[31] = AUC (0 to t) in Sprague-Dawley rat at 20 mg/kg, po administered as single dose measured for 0.25 to 24 hrs by LC-MS/MS analysis; type: ADME, organism-based; set-up: time 0.25-24 hr, dose 20 mg/kg, route oral; conditions: in vivo; in short: as §3
Staphylococcus aureus [32] = test: Bactericidal activity against inducibly erythromycin-resistant and methicillin resistant Staphylococcus aureus PU32 expressing i-ermA assessed as reduction in colony formation incubated in CAMHB medium for 20 hrs followed by 24 hrs subculturing in the medium without test compound; type: functional
Haemophilus influenzae [33] = test: Bactericidal activity against azithromycin-susceptible Haemophilus influenzae ATCC 49247 assessed as reduction in colony formation incubated in HTM broth medium for 20 to 24 hrs followed by 24 hrs subculturing in the medium without test compound; type: functional
[34] = Clearance in Sprague-Dawley rat at 20 mg/kg, po administered as single dose measured for 0.25 to 24 hrs by LC-MS/MS analysis; type: ADME, organism-based; conditions: in vivo; in short: as §3
Streptococcus pneumoniae [35] = test: Ratio of MBC to MIC for erythromycin-susceptible Streptococcus pneumoniae ATCC 49619; type: functional
Haemophilus influenzae [36] = test: Ratio of MBC to MIC for azithromycin-susceptible Haemophilus influenzae ATCC 49247; type: functional
Streptococcus pneumoniae [37] = test: Antimicrobial activity against erythromycin-susceptible Streptococcus pneumoniae ATCC 49619 incubated in CAMHB medium for 20 to 24 hrs by two-fold microbroth dilution method; type: functional

In the case of `CC[C@H]1OC(=O)[C@H](C)[C@@H](OC(=O)NCCCc2cccnc2)[C@H](C)[C@@H](O[C@@H]2O[C@H](C)C[C@H](N(C)C)[C@H]2O)[C@](C)(OC)C[C@@H](C)/C(=N\OC)[C@H](C)[C@H]2OC(=O)O[C@@]21C`, the MBC (Streptococcus pyogenes [1]) is reported as 2 µg/mL (≈ 2.48 µM), the IC50 (Cytochrome P450 3A4) is reported as 2.5 µM and the MIC (Streptococcus pneumoniae [2]) is reported as 0.5 µg/mL (≈ 0.62 µM). The Activity (Streptococcus pneumoniae [3]) was “Active”, the Activity (Streptococcus pneumoniae [4]) was 2 log10CFU and the Activity (Streptococcus pyogenes [5]) was “Active”. The Ratio (Rattus norvegicus [6]) was 7, the AUC(0-inf) [7] was 6760 ng·h/mL and the Activity (Streptococcus pneumoniae [8]) was “Active”. It also gave an MIC (Staphylococcus aureus [9]) of 8 µg/mL (≈ 9.91 µM), a Ratio (Rattus norvegicus [10]) of 7 and a Ratio (Streptococcus pneumoniae [11]) of 1. For the same compound, the Ratio (Streptococcus pyogenes [12]) was 8, the half-life [13] was 2.94 h and the MRT [14] was 4.53 h. For the same compound, the Ratio [15] was 1.4, the MBC (Streptococcus pneumoniae [16]) was 0.5 µg/mL (≈ 0.62 µM) and the MBC (Streptococcus pneumoniae [17]) was 0.125 µg/mL (≈ 0.155 µM). The Tmax [18] was 0.833 h, the Ratio (Rattus norvegicus [19]) was 0.4 and the Ratio (Staphylococcus aureus [20]) was 2. The Activity (Streptococcus pyogenes [21]) was “<=3 log10CFU”, the MIC (Haemophilus influenzae [22]) was 64 µg/mL (≈ 79.3 µM) and the Ratio (Streptococcus pneumoniae [23]) was 32. It also gave a Cmax [24] of 1030 ng/mL, a Ratio (Staphylococcus aureus [25]) of 32 and a Ratio (Rattus norvegicus [26]) of 5. For the same compound, the MIC (Streptococcus pyogenes [27]) was 0.25 µg/mL (≈ 0.31 µM), the Ratio (Rattus norvegicus [28]) was 2.4 and the Ratio (Streptococcus pyogenes [29]) was 32. For the same compound, the MIC (Staphylococcus aureus [30]) was greater than 256 µg/mL, the AUC(0-t) [31] was 6730 ng·h/mL and the MBC (Staphylococcus aureus [32]) was 16 µg/mL (≈ 19.8 µM). It also gave an MBC (Haemophilus influenzae [33]) of 128 µg/mL (≈ 159 µM), a CL/F [34] of 50.6 mL/min/kg and a Ratio (Streptococcus pneumoniae [35]) of 2. The Ratio (Haemophilus influenzae [36]) was 2 and the MIC (Streptococcus pneumoniae [37]) was 0.06 µg/mL (≈ 0.0743 µM).
